Assay results as given in ChEMBL document CHEMBL1125102, “Synthesis and biological evaluation of 2-styrylquinazolin-4(3H)-ones, a new class of antimitotic anticancer agents which inhibit tubulin polymerization” (J Med Chem, 1990).
Converted amounts (≈) assume the structure as drawn. “And” between values parts separate entries of the source, which are not always exact repeats. Identical values can stand only once.

How the values were obtained:
L1210 [1] = assay: In vitro inhibition of L1210 murine leukemia cells by using MTT assay in cell culture; assay type: functional, cell-based; conditions: Mus musculus
Procedure, shortened: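 L1210 murine leukemia cells in culture; cytotoxicity measured by MTT assay, reported as IC50 in μg/mL.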

Tubulin = assay: Inhibition of tubulin polymerization; assay type: functional
Procedure, shortened: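 Glutamate-driven assembly: purified tubulin 1.0 mg/mL (10 μM) in 1.0 M monosodium glutamate pH 6.6, 1.0 mM MgCl2, 4% (v/v) DMSO, preincubated with drug 15 min at 37 °C, chilled, GTP added, then warmed 0→37 °C in cuvettes with turbidity read-out. IC50 = drug level halving extent of polymerization, obtained graphically in triplicate experiments.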

L1210 [2] = assay: In vivo inhibition of L1210 murine leukemia cells in mice (ip) at a dose of 100 mg/kg; assay type: functional, Mus musculus
Procedure, shortened: (§1)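 L1210 murine leukemia in mice: tumor cells inoculated ip, drug injected ip one day later; efficacy expressed as % T/C at the stated dose.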

L1210 [3] = assay: In vivo inhibition of L1210 murine leukemia cells in mice (ip) at a dose of 200 mg/kg; assay type: functional, Mus musculus; procedure, shortened: as §1
L1210 [4] = assay: In vivo inhibition of L1210 murine leukemia cells in mice (ip) at a dose of 50 mg/kg; assay type: functional, Mus musculus; procedure, shortened: as §1
L1210 [5] = assay: In vivo inhibition of L1210 murine leukemia cells in mice (ip) at a dose of 240 mg/kg; assay type: functional, Mus musculus; procedure, shortened: as §1
L1210 [6] = assay: In vivo inhibition of L1210 murine leukemia cells in mice (ip) at a dose of 12 mg/kg; assay type: functional, Mus musculus; procedure, shortened: as §1
L1210 [7] = assay: In vivo inhibition of L1210 murine leukemia cells in mice (ip) at a dose of 25 mg/kg; assay type: functional, Mus musculus; procedure, shortened: as §1
[8] = Antitumor activity against murine sarcoma M531 cells was determined after (ip) administration of a dose of 120 mg/kg, ip; assay type: functional, Mus musculus; conditions: route intraperitoneal
MX1 [9] = assay: Antitumor activity against human mammary tumor xenograft MX-1(SRC) cells was determined after (ip) administration of a dose of 240 mg/kg; assay type: functional
P388 [10] = assay: (§2) Antitumor activity against […] was determined after (ip) administration of a dose of 60 mg/kg; assay type: functional, Mus musculus
L1210 [11] = assay: as §2; assay type: functional, Mus musculus
MX1 [12] = assay: Antitumor activity against human mammary tumor xenograft MX-1(SRC) cells was determined after (ip) administration of a dose of 60 mg/kg; assay type: functional
[13] = Antitumor activity against murine melanoma B16 cells was determined after (ip) administration of a dose of 200 mg/kg, ip; assay type: functional, Mus musculus; conditions: route intraperitoneal
[14] = Antitumor activity against murine sarcoma M531 cells was determined after (ip) administration of a dose of 240 mg/kg, ip; assay type: functional, Mus musculus; conditions: route intraperitoneal
[15] = Antitumor activity against human melanoma xenograft LOX (SC) cells was determined after (ip) administration of a dose of 120 mg/kg; assay type: functional
[16] = Antitumor activity against human melanoma xenograft LOX (SC) cells was determined after (ip) administration of a dose of 240 mg/kg; assay type: functional
P388 [17] = assay: (§3) Antitumor activity against murine leukemia P388 cells was determined after (ip) administration of a dose of 120 mg/kg; assay type: functional, Mus musculus
L1210 [18] = assay: as §3; assay type: functional, Mus musculus
[19] = Antitumor activity against murine melanoma B16 cells was determined after (ip) administration of a dose of 400 mg/kg, ip; assay type: functional, Mus musculus; conditions: route intraperitoneal
MX1 [20] = assay: Antitumor activity against human mammary tumor xenograft MX-1(SRC) cells was determined after (ip) administration of a dose of 120 mg/kg; assay type: functional
[21] = Antitumor activity against human melanoma xenograft LOX (SC) cells was determined after (ip) administration of a dose of 60 mg/kg; assay type: functional
[22] = Antitumor activity against murine melanoma B16 cells was determined after (ip) administration of a dose of 100 mg/kg, ip; assay type: functional, Mus musculus; conditions: route intraperitoneal
[23] = Antitumor activity against murine melanoma B16 cells was determined after (ip) administration of a dose of 50 mg/kg, ip; assay type: functional, Mus musculus; conditions: route intraperitoneal
[24] = Antitumor activity against murine melanoma B16 cells was determined after (ip) administration of a dose of 300 mg/kg, ip; assay type: functional, Mus musculus; conditions: route intraperitoneal

Row | IC50 (L1210 [1]) [µg/mL] | IC50 (Tubulin) [µM] | SMILES | other results
1 | > 1 | 17 | Oc1nc(/C=C/c2ccccc2)nc2cc(Cl)ccc12 | 
2 |  | 5.3 | CN1CCN(C(Cc2nc(O)c3cc(Cl)ccc3n2)c2ccccc2)CC1 (configuration not stated) | T/C (L1210 [2]): 100%
3 | 0.3 (≈ 0.802 µM) | 1.4 | Oc1nc(/C=C/c2ccccc2)nc2ccc(I)cc12 | T/C (L1210 [3]): 117%
4 | 0.3 (≈ 0.979 µM) | 4 | CC(=O)Oc1ccc2nc(/C=C/c3ccccc3)nc(O)c2c1 | T/C (L1210 [3]): 78%
5 | 0.04 (≈ 0.135 µM) | > 40 | Cn1c(/C=C/c2ccccc2)nc(=O)c2cc(Cl)ccc21 | T/C (L1210 [4]): 96%
6 | > 1 | > 40 | Oc1nc(/C=C/c2ccccc2)nc2c(Cl)cccc12 | 
7 | 0.02 (≈ 0.0806 µM) | 11 | O=c1[nH]c(/C=C/c2ccccc2)nc2ccccc12 | T/C (L1210 [5]): 133%
8 | 0.03 (≈ 0.114 µM) | > 40 | Cc1cccc2nc(/C=C/c3ccccc3)nc(O)c12 | T/C (L1210 [3]): 100%
9 | > 1 | > 40 | Cc1nc(O)c2cc(Cl)ccc2n1 | 
10 | > 1 | > 40 | C/C=C/c1nc(O)c2ccccc2n1 | 
11 | 0.4 (≈ 1.37 µM) | > 40 | CCOc1ccc2nc(/C=C/c3ccccc3)nc(O)c2c1 | 
12 | > 1 | > 40 | O=c1[nH]c(=O)c2nc(/C=C/c3ccccc3)nc(O)c2[nH]1 | T/C (L1210 [4]): 93%
13 |  | > 40 | CCN(CC)CCCC(C)Nc1nc(/C=C/c2ccccc2)nc2ccc(Cl)cc12 (configuration not stated) | T/C (L1210 [6]): 105%
14 | > 1 | > 40 | C/C=C/c1nc(O)c2cc(Cl)ccc2n1 | T/C (L1210 [3]): 95%
15 | 0.01 (≈ 0.0306 µM) | 2 | Oc1nc(/C=C/c2ccccc2)nc2ccc(Br)cc12 | T/C (L1210 [7]): 133%
16 | 0.007 (≈ 0.0233 µM) | > 40 | Oc1nc(/C=C/c2ccccc2)nc2cc(Cl)c(F)cc12 | T/C (L1210 [2]): 111%
17 | > 1 | > 40 | Cc1nc(/C=C/c2ccccc2)nc(O)c1C | T/C (L1210 [4]): 89%
18 | > 1 | > 40 | Nn1c(/C=C/c2ccccc2)nc2ccc(Cl)cc2c1=O | T/C (L1210 [4]): 90%
19 | > 1 | > 40 | O=c1c2cc(Cl)ccc2nc2n1NC(c1ccccc1)C2 (configuration not stated) | 
20 | 0.001 (≈ 0.00359 µM) | 2 | COc1ccc2nc(/C=C/c3ccccc3)[nH]c(=O)c2c1 | T/C [8]: 136%; T/C (MX1 [9]): -81%; T/C (P388 [10]): 135%; T/C (L1210 [11]): 158%; T/C (MX1 [12]): 21%; T/C [13]: 197% and 141%; T/C [14]: 154%; T/C [15]: 142%; T/C [16]: 153%; T/C (P388 [17]): 174%; T/C (L1210 [18]): 225%; T/C [19]: 190%; T/C (L1210 [4]): 173%; T/C (MX1 [20]): 16%; T/C [21]: 142%; T/C [22]: 145%; T/C [23]: 129%; T/C [24]: 158%
21 | > 1 | > 40 | Sc1nc(/C=C/c2ccccc2)nc2ccc(Cl)cc12 | T/C (L1210 [4]): 94%
